Laboratory results published in ChEMBL document CHEMBL5550111, “Design, synthesis and biological evaluation of aryloxy thiophosphoramidate triesters of anticancer nucleoside analogues” (Bioorg Med Chem, 2024).

Assays:
K562 [1] = experiment: Cytotoxicity against human K562 cells assessed as maximum inhibition of cell viability upto 198 uM incubated for 72 hrs by MTS assay relative to control; format: functional; conditions: up to 198 µM
Outline: (§1)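 Cells seeded at 0.5 to 100 × 10^3 per well the day before drug addition, then exposed to compound for 72 h. MTS added afterwards, with a further 4 h at 37 °C, and absorbance read. Tested in duplicate at 9 serial 3.16-fold dilutions, top concentration 198 μM. MI% is the maximum inhibition of viability across the tested range.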

K562 [2] = experiment: Cytotoxicity against human K562 cells assessed as inhibition of cell viability incubated for 72 hrs by MTS assay; format: functional, cell-based; conditions: K562, 72 h
Outline: (§2)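 Cells seeded at 0.5 to 100 × 10^3 per well the day before treatment, then exposed for 72 h to 9 serial concentrations (3.16-fold dilutions, top 198 μM), in duplicate. MTS added for a final 4 h at 37 °C and absorbance read. IC50 is the concentration giving 50% loss of viability. MI% is the maximum inhibition over the tested range.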

[3] = Cytotoxicity against human ACHN-luc2 cells assessed as maximum inhibition of cell viability upto 198 uM incubated for 72 hrs by MTS assay relative to control; format: functional; conditions: up to 198 µM; outline: as §1
COLO 205 [4] = experiment: Cytotoxicity against human COLO 205 cells assessed as maximum inhibition of cell viability upto 198 uM incubated for 72 hrs by MTS assay relative to control; format: functional; conditions: up to 198 µM; outline: as §1
MDA-MB-231 [5] = experiment: Cytotoxicity against human MDA-MB-231 cells assessed as inhibition of cell viability incubated for 72 hrs by MTS assay; format: functional, cell-based; conditions: MDA-MB-231, 72 h; outline: as §2
MDA-MB-231 [6] = experiment: Cytotoxicity against human MDA-MB-231 cells assessed as maximum inhibition of cell viability upto 198 uM incubated for 72 hrs by MTS assay relative to control; format: functional; conditions: up to 198 µM; outline: as §1
HT-29 [7] = experiment: Cytotoxicity against human HT-29 cells assessed as inhibition of cell viability incubated for 72 hrs by MTS assay; format: functional, cell-based; conditions: HT-29, 72 h; outline: as §2
MCF7 [8] = experiment: Cytotoxicity against human MCF7 cells assessed as maximum inhibition of cell viability upto 198 uM incubated for 72 hrs by MTS assay relative to control; format: functional; conditions: up to 198 µM; outline: as §1
KG-1 [9] = experiment: Cytotoxicity against human KG-1 cells assessed as inhibition of cell viability incubated for 72 hrs by MTS assay; format: functional, cell-based; conditions: KG-1, 72 h; outline: as §2
MCF7 [10] = experiment: Cytotoxicity against human MCF7 cells assessed as inhibition of cell viability incubated for 72 hrs by MTS assay; format: functional, cell-based; conditions: MCF7, 72 h
MOLT-4 [11] = experiment: Cytotoxicity against human MOLT-4 cells assessed as inhibition of cell viability incubated for 72 hrs by MTS assay; format: functional, cell-based; conditions: MOLT-4, 72 h; outline: as §2
MIA PaCa-2 [12] = experiment: Cytotoxicity against human MIA PaCa-2 cells assessed as maximum inhibition of cell viability upto 198 uM incubated for 72 hrs by MTS assay relative to control; format: functional; conditions: up to 198 µM; outline: as §1
RL [13] = experiment: Cytotoxicity against human RL cells assessed as inhibition of cell viability incubated for 72 hrs by MTS assay; format: functional, cell-based; outline: as §2
KG-1 [14] = experiment: Cytotoxicity against human KG-1 cells assessed as maximum inhibition of cell viability upto 198 uM incubated for 72 hrs by MTS assay relative to control; format: functional; conditions: up to 198 µM; outline: as §1
MIA PaCa-2 [15] = experiment: Cytotoxicity against human MIA PaCa-2 cells assessed as inhibition of cell viability incubated for 72 hrs by MTS assay; format: functional, cell-based; conditions: MIA PaCa-2, 72 h; outline: as §2
RL [16] = experiment: Cytotoxicity against human RL cells assessed as maximum inhibition of cell viability upto 198 uM incubated for 72 hrs by MTS assay relative to control; format: functional; conditions: up to 198 µM; outline: as §1
HL-60 [17] = experiment: Cytotoxicity against human HL-60 cells assessed as inhibition of cell viability incubated for 72 hrs by MTS assay; format: functional, cell-based; conditions: HL-60, 72 h; outline: as §2
[18] = Cytotoxicity against human T24/83 cells assessed as maximum inhibition of cell viability upto 198 uM incubated for 72 hrs by MTS assay relative to control; format: functional; conditions: up to 198 µM; outline: as §1
HL-60 [19] = experiment: Cytotoxicity against human HL-60 cells assessed as maximum inhibition of cell viability upto 198 uM incubated for 72 hrs by MTS assay relative to control; format: functional; conditions: up to 198 µM; outline: as §1
CAKI-2 [20] = experiment: Cytotoxicity against human CAKI-2 cells assessed as inhibition of cell viability incubated for 72 hrs by MTS assay; format: functional, cell-based; conditions: CAKI-2, 72 h; outline: as §2
5637 [21] = experiment: Cytotoxicity against human 5637 cells assessed as maximum inhibition of cell viability upto 198 uM incubated for 72 hrs by MTS assay relative to control; format: functional; conditions: up to 198 µM; outline: as §1
PC-3 [22] = experiment: Cytotoxicity against human PC-3 cells assessed as maximum inhibition of cell viability upto 198 uM incubated for 72 hrs by MTS assay relative to control; format: functional; conditions: up to 198 µM; outline: as §1
MOLT-4 [23] = experiment: Cytotoxicity against human MOLT-4 cells assessed as maximum inhibition of cell viability upto 198 uM incubated for 72 hrs by MTS assay relative to control; format: functional; conditions: up to 198 µM; outline: as §1
HT-29 [24] = experiment: Cytotoxicity against human HT-29 cells assessed as maximum inhibition of cell viability upto 198 uM incubated for 72 hrs by MTS assay relative to control; format: functional; conditions: up to 198 µM; outline: as §1
PC-3 [25] = experiment: Cytotoxicity against human PC-3 cells assessed as inhibition of cell viability incubated for 72 hrs by MTS assay; format: functional, cell-based; conditions: PC-3, 72 h; outline: as §2
A498 [26] = experiment: Cytotoxicity against human A498 cells assessed as inhibition of cell viability incubated for 72 hrs by MTS assay; format: functional, cell-based; conditions: A498, 72 h; outline: as §2
5637 [27] = experiment: Cytotoxicity against human 5637 cells assessed as inhibition of cell viability incubated for 72 hrs by MTS assay; format: functional, cell-based; conditions: Homo sapiens, 5637, 72 h; outline: as §2
CAKI-2 [28] = experiment: Cytotoxicity against human CAKI-2 cells assessed as maximum inhibition of cell viability upto 198 uM incubated for 72 hrs by MTS assay relative to control; format: functional; conditions: up to 198 µM; outline: as §1
A498 [29] = experiment: Cytotoxicity against human A498 cells assessed as maximum inhibition of cell viability upto 198 uM incubated for 72 hrs by MTS assay relative to control; format: functional; conditions: up to 198 µM; outline: as §1
[30] = Cytotoxicity against human T24/83 cells assessed as inhibition of cell viability incubated for 72 hrs by MTS assay; format: functional, cell-based; conditions: T24/83, 72 h; outline: as §2
COLO 205 [31] = experiment: Cytotoxicity against human COLO 205 cells assessed as inhibition of cell viability incubated for 72 hrs by MTS assay; format: functional, cell-based; conditions: COLO 205, 72 h; outline: as §2
HepG2 [32] = experiment: Cytotoxicity against human HepG2 cells assessed as maximum inhibition of cell viability upto 198 uM incubated for 72 hrs by MTS assay relative to control; format: functional; conditions: up to 198 µM; outline: as §1
[33] = Cytotoxicity against human ACHN-luc2 cells assessed as inhibition of cell viability incubated for 72 hrs by MTS assay; format: functional, cell-based; conditions: ACHN-luc2, 72 h; outline: as §2
HepG2 [34] = experiment: Cytotoxicity against human HepG2 cells assessed as inhibition of cell viability incubated for 72 hrs by MTS assay; format: functional, cell-based; conditions: HepG2, 72 h; outline: as §2

`C[C@H](NP(=O)(OC[C@@H]1C[C@@H](O)[C@H](n2cnc3c(N)ncnc32)O1)Oc1ccccc1)C(=O)OCc1ccccc1` (some centres undefined) [FOSDESDENOSINE SIPALABENAMIDE] gave an Imax (K562 [1]) of 83%, an IC50 (K562 [2]) of 10.3 µM and an Imax [3] of 62%. It also gave an Imax (COLO 205 [4]) of 87%, an IC50 (MDA-MB-231 [5]) of 19.4 µM and an Imax (MDA-MB-231 [6]) of 79%. For the same compound, the IC50 (HT-29 [7]) was 9.47 µM, the Imax (MCF7 [8]) was 90% and the IC50 (KG-1 [9]) was 23.5 µM. The IC50 (MCF7 [10]) was 3.69 µM, the IC50 (MOLT-4 [11]) was 4.67 µM and the Imax (MIA PaCa-2 [12]) was 95%. For the same compound, the IC50 (RL [13]) was 34.6 µM, the Imax (KG-1 [14]) was 92% and the IC50 (MIA PaCa-2 [15]) was 7.41 µM. The Imax (RL [16]) was 94%, the IC50 (HL-60 [17]) was 38.4 µM and the Imax [18] was 92%. For the same compound, the Imax (HL-60 [19]) was 101%, the IC50 (CAKI-2 [20]) was 102 µM and the Imax 5637 [21] was 100%. For the same compound, the Imax (PC-3 [22]) was 74%, the Imax (MOLT-4 [23]) was 96% and the Imax (HT-29 [24]) was 96%. It also gave an IC50 (PC-3 [25]) of 51.2 µM, an IC50 (A498 [26]) of 58.1 µM and an IC50 5637 [27] of 47.5 µM. For the same compound, the Imax (CAKI-2 [28]) was 78%, the Imax (A498 [29]) was 82% and the IC50 [30] was 31.4 µM. The IC50 (COLO 205 [31]) was 27.8 µM, the Imax (HepG2 [32]) was 80% and the IC50 [33] was 112 µM. The IC50 (HepG2 [34]) was 25.2 µM.
